# Measurements taken from ChEMBL document CHEMBL1144515, “Synthesis, in vitro evaluation, and SAR studies of a potential antichagasic 1H-pyrazolo[3,4-b]pyridine series” (Bioorg Med Chem, 2007).
# System: Trypanosoma cruzi
# Experiment: Antiparasitic activity against Trypanosoma cruzei Y blood stream trypomastigotes
# Assay type: functional, organism-based
# Method in brief: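 Mouse infected blood diluted with healthy mouse blood and fetal bovine serum to about 106 trypomastigotes/mL; compounds from DMSO stocks added at final 10, 100, 250, 500 and 1000 µg/mL. Incubated 4 °C, 24 h with constant shaking; untreated and crystal violet-treated controls; triplicate. Trypomastigotes counted, % lysis versus untreated; IC50 taken as 50% activity concentration.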
row,SMILES,IC50 [µg/mL]
1,Cc1nn(-c2ccccc2)c2nc(-c3ccc(C#N)cc3)cc(C(=O)N/N=C\c3ccc([N+](=O)[O-])cc3)c12,37.3
2,Cc1nn(-c2ccccc2)c2nc(-c3ccccc3)cc(C(=O)N/N=C\c3ccc(F)cc3)c12,88.9
3,Cc1nn(-c2ccccc2)c2nc(-c3ccccc3)cc(C(=O)N/N=C\c3ccc([N+](=O)[O-])cc3)c12,95.3
4,CCOc1ccc(-c2cc(C(=O)N/N=C\c3ccc([N+](=O)[O-])cc3)c3c(C)nn(-c4ccccc4)c3n2)cc1,1180
5,Cc1nn(-c2ccccc2)c2nc(-c3ccc(C#N)cc3)cc(C(=O)N/N=C\c3ccc(F)cc3)c12,378
6,COc1ccc(-c2cc(C(=O)NN)c3c(C)nn(-c4ccccc4)c3n2)cc1,781
7,Cc1nn(-c2ccccc2)c2nc(-c3ccc(C#N)cc3)cc(C(=O)NN)c12,341
8,CCOc1ccc(-c2cc(C(=O)NN)c3c(C)nn(-c4ccccc4)c3n2)cc1,439
9,Cc1nn(-c2ccccc2)c2nc(-c3ccccc3)cc(C(=O)N/N=C\c3ccccc3)c12,205
10,COc1ccc(-c2cc(C(=O)N/N=C\c3ccc(F)cc3)c3c(C)nn(-c4ccccc4)c3n2)cc1,1460
11,Cc1nn(-c2ccccc2)c2nc(-c3ccccc3)cc(C(=O)NN)c12,782
12,CCOc1ccc(-c2cc(C(=O)N/N=C\c3ccc(F)cc3)c3c(C)nn(-c4ccccc4)c3n2)cc1,39.3
13,Cc1nn(-c2ccccc2)c2nc(-c3ccc(Cl)cc3)cc(C(=O)NN)c12,211
14,COc1ccc(-c2cc(C(=O)N/N=C\c3ccc([N+](=O)[O-])cc3)c3c(C)nn(-c4ccccc4)c3n2)cc1,> 1500
15,Cc1nn(-c2ccccc2)c2nc(-c3ccc([N+](=O)[O-])cc3)cc(C(=O)NN)c12,533

# Next, values leading:
row,IC50 [µg/mL],SMILES
1,108,Cc1nn(-c2ccccc2)c2nc(-c3ccc(Cl)cc3)cc(C(=O)N/N=C\c3ccc([N+](=O)[O-])cc3)c12
2,170,CCOc1ccc(-c2cc(C(=O)N/N=C\c3ccc(O)cc3)c3c(C)nn(-c4ccccc4)c3n2)cc1
3,1.9,Cc1nn(-c2ccccc2)c2nc(-c3ccccc3)cc(C(=O)N/N=C\c3ccc(O)cc3)c12
4,332,COc1ccc(-c2cc(C(=O)N/N=C\c3ccc(O)cc3)c3c(C)nn(-c4ccccc4)c3n2)cc1
5,197,Cc1nn(-c2ccccc2)c2nc(-c3ccc(Cl)cc3)cc(C(=O)N/N=C\c3ccc(F)cc3)c12
6,71.8,Cc1nn(-c2ccccc2)c2nc(-c3ccc(Cl)cc3)cc(C(=O)N/N=C\c3ccc(O)cc3)c12
7,260,Cc1nn(-c2ccccc2)c2nc(-c3ccc(C#N)cc3)cc(C(=O)N/N=C\c3ccc(O)cc3)c12
